{"source": "paper PMC6690763", "about": "(Bioorganic & medicinal chemistry letters, 2019)", "key": {"[1]": {"assay": "plasma stability, human", "type": "in vitro ADME"}, "[2]": {"assay": "plasma stability, mouse", "type": "in vitro ADME"}, "[3]": {"tested_on": "latent EBV in MutuI cells", "assay": "EBV lytic reactivation, MutuI cell based assay", "design": "species or system Epstein-Barr virus", "details": "for potency in EBV reactivation relative to 12: analogs of 12"}, "[4]": {"assay": "solubility on formulation", "type": "physicochemical", "details": "for solubility when formulated: 10% DMSO/ 10% solutol/ 80% PBS formulation mixture; for water solubility (ease of formulation): PEG moiety instead of methoxy in the B ring"}, "[5]": {"tested_on": "latent EBV in SNU719 gastric carcinoma tumors", "assay": "SNU719 gastric carcinoma xenograft, BZLF1 immunoblot of tumors", "type": "in vivo", "details": "NSG mice, 30 mg/kg i.p. once per day, 4 days", "outline": "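SNU719 gastric carcinoma cells (1×10^7) injected subcutaneously into left and right flanks of NSG mice (both sexes, 8-10 weeks old). From 28 days post-injection, test compound given i.p. at 30 mg/kg once daily; controls were vehicle (5% DMSO/5% Solutol) and PBS. Tumors collected after 4 days of treatment and homogenized. Immunoblot for lytic BZLF1 (Z), with β-actin as loading control.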"}, "[6]": {"tested_on": "latent EBV", "assay": "cell based reactivation, Western blot analysis", "design": "species or system Epstein-Barr virus", "details": "compared with methoxy substituted counterparts; data not shown"}, "[7]": {"assay": "liver microsomal stability, human", "type": "in vitro ADME", "details": "microsomes"}, "[8]": {"assay": "liver microsomal stability, mouse", "type": "in vitro ADME", "details": "microsomes"}, "[9]": {"tested_on": "EBV-positive cells", "details": "combination with Ganciclovir; cited from earlier work"}, "[10]": {"tested_on": "latent EBV in MutuI cells", "details": "typical; cited from earlier work"}}, "data": [{"smiles": "COc1ccc(C2c3[nH]c4ccc(Cl)cc4c3CCN2C(=O)c2cccc(OC)c2)cc1", "note": "(stereo not drawn) [Compound 12]", "values": [{"measurement": "Plasma Stability Human", "setting": "[1]", "result": ">6", "unit": "h"}, {"measurement": "Plasma Stability Mouse", "setting": "[2]", "result": ">6", "unit": "h"}]}, {"smiles": "COc1ccc(C2c3[nH]c4ccc(Cl)cc4c3CCN2C(=O)c2cccc(CN3CCOCC3)c2)cc1", "note": "(stereo not drawn) [Compound 18]", "values": [{"measurement": "potency in EBV reactivation relative to 12", "setting": "[3]", "result": "maintained potency"}, {"measurement": "solubility when formulated", "setting": "[4]", "result": "more soluble"}]}, {"smiles": "O=C(c1cccc(CN2CCOCC2)c1)N1CCc2c([nH]c3ccc(Cl)cc23)C1c1ccc(Cl)cc1", "note": "(stereo not drawn) [Compound 19]", "values": [{"measurement": "potency in EBV reactivation relative to 12", "setting": "[3]", "result": "maintained potency"}, {"measurement": "solubility when formulated", "setting": "[4]", "result": "more soluble"}]}, {"smiles": "COc1cccc(C(=O)N2CCc3c([nH]c4ccc(Cl)cc34)C2c2ccc(O)cc2)c1", "note": "(stereo not drawn) [Compound 20]", "values": [{"measurement": "potency in EBV reactivation relative to 12", "setting": "[3]", "result": "maintained potency"}, {"measurement": "EBV reactivation in tumors (presence of lytic protein BZLF1)", "setting": "[5]", "result": "modestly reactivates EBV"}, {"measurement": "solubility when formulated", "setting": "[4]", "result": "more soluble"}]}, {"smiles": "COCCOCCOCCOc1ccc(C2c3[nH]c4ccc(Cl)cc4c3CCN2C(=O)Nc2ccccc2C(=O)OC)cc1", "note": "(stereo not drawn) [Compound 21]", "values": [{"measurement": "activity by Western blot analysis", "setting": "[6]", "result": "comparable activity to their methoxy substituted counterparts"}, {"measurement": "water solubility (ease of formulation)", "setting": "[4]", "result": "significantly improved water solubility"}]}, {"smiles": "COCCOCCOCCOc1ccc(C2c3[nH]c4ccc(Cl)cc4c3CCN2C(=O)Nc2ccccc2Cl)cc1", "note": "(stereo not drawn) [Compound 22]", "values": [{"measurement": "activity by Western blot analysis", "setting": "[6]", "result": "comparable activity to their methoxy substituted counterparts"}, {"measurement": "water solubility (ease of formulation)", "setting": "[4]", "result": "significantly improved water solubility"}]}, {"smiles": "COC(=O)c1ccccc1NC(=O)N1CCc2c([nH]c3ccc(Cl)cc23)C1c1ccc(OC)cc1", "note": "(stereo not drawn) [Compound C60]", "values": [{"measurement": "Liver Microsomal Stability Human CLint", "setting": "[7]", "result": 0.93}, {"measurement": "Plasma Stability Human", "setting": "[1]", "result": ">6", "unit": "h"}, {"measurement": "Liver Microsomal Stability Mouse CLint", "setting": "[8]", "result": "< 0.5"}, {"measurement": "Plasma Stability Mouse", "setting": "[2]", "result": ">6", "unit": "h"}, {"measurement": "EC50", "setting": "[3]; human gammaherpesvirus 4, MUTU-I, read-out: potency in cells", "result": "150 to 200", "unit": "nM"}, {"measurement": "synergy with GCV in killing EBV-positive cells", "setting": "[9]", "result": "functions synergistically with Ganciclovir (GCV) to selectively kill EBV-positive cells"}]}, {"smiles": "CCCC(=O)[O-].[Na+]", "note": "[NaB, sodium butyrate]", "values": [{"measurement": "concentration required to trigger the latent to lytic switch", "setting": "[10]", "result": "millimolar concentrations"}]}, {"smiles": "CCCCCCCCCCCCCC(=O)O[C@@H]1[C@@H](C)[C@@]2(O)[C@@H](C=C(CO)C[C@]3(O)C(=O)C(C)=C[C@@H]23)[C@@H]2C(C)(C)[C@]12OC(C)=O", "note": "[TPA, 12-O-tetradecanoylphorbol-13-acetate]", "values": [{"measurement": "concentration required to trigger the latent to lytic switch", "setting": "[10]", "result": "millimolar concentrations"}]}]}
